The LD50 is the dose at which mortality reaches 50%. Low readings indicate a more toxic substance, high ones a less toxic substance.

In data set [1] the test system is Mus musculus. The data set is described as follows: Induction of spontaneous locomotor activity in Swiss-Webster albino mouse assessed as time required to show activity at 27.2 umol/kg, ip measured every 10 mins in first hour followed by every hour for 5 hrs. The format is functional. The procedure, abridged: (§1)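 Mice weighing 22–24 g, acclimated at least 2 weeks, fed and watered freely until testing, and split into groups of five, each mouse used once. Sulfate salts in normal saline given ip at 0.2 mL/10 g. Controls received saline. Activity was counted as photocell beam interruptions in six-beam circular cages. Tests ran between 11:00 a.m. and 5:00 p.m.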

Data set [2] relates to Mus musculus. The data set is described as follows: Induction of spontaneous locomotor activity in Swiss-Webster albino mouse assessed as total activity AUC at 27.2 umol/kg, ip. It counts as functional, organism-based. As to conditions: tested as the 2H-labelled form. A digest of the protocol: as §1
Data set [3] can be described thus: Acute toxicity in ip dosed Swiss-Webster mouse measured for 24 hrs. It counts as organism-based. As to conditions: in vivo. The procedure, abridged:
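Groups of mice given three intraperitoneal doses (313, 353 and 394 μM/kg), 14–22 mice per dose, observed for 24 h. LD50 in mg/kg derived from regression dose-response curves by the Litchfield and Wilcoxon method.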

The nature of data set [4]: Potency ratio of compound LD50 to protioamphetamine LD50 for ip dosed Swiss-Webster mouse. The format is ADME, organism-based. The following applies: in vivo.
Data set [5] deals with Mus musculus. The data set is described as follows: Induction of spontaneous locomotor activity in Swiss-Webster albino mouse assessed as time required to show activity at 10.6 mg/kg, ip measured every 10 mins in first hour followed by every hour for 5 hrs. The format is functional. The following applies: route intraperitoneal. A digest of the protocol: as §1
Data set [6] deals with Mus musculus. The data set is described as follows: Induction of spontaneous locomotor activity in Swiss-Webster albino mouse assessed as total activity AUC at 10.6 mg/kg, ip. The format is functional, organism-based. Set-up: dose 10.6 mg/kg. The following applies: tested as the 2H-labelled form. A digest of the protocol: as §1
Data set [7] has as its system Mus musculus. The data set is described as follows: Induction of spontaneous locomotor activity in Swiss-Webster albino mouse assessed as time required to show activity at 10 mg/kg, ip measured every 10 mins in first hour followed by every hour for 5 hrs. It counts as functional. The following applies: route intraperitoneal. A digest of the protocol: as §1
Data set [8] concerns Mus musculus. The data set is described as follows: Induction of spontaneous locomotor activity in Swiss-Webster albino mouse assessed as total activity AUC at 10 mg/kg, ip. It counts as functional, organism-based. Set-up: dose 10 mg/kg. The procedure, abridged: as §1

As for `O=S(=O)(O)O.[2H]C(C)(N)C([2H])([2H])c1ccccc1` (racemic), the Time with Mus musculus [1] was 105 min.

`CC(N)Cc1ccccc1` (racemic; 5): in the data set on Mus musculus [2], the AUC turned out to be 355 cm2.

For `CC(N)Cc1ccccc1` (racemic; 4), in the data set on Mus musculus [2], the AUC is 370 cm2.

Regarding `O=S(=O)(O)O.[2H]C([2H])([2H])C([2H])(N)C([2H])([2H])c1ccccc1` (racemic), in the data set on Mus musculus [1], the Time was 100 min. The 50% lethal dose (LD50) at 24 h in data set [3] worked out at 143 mg/kg. The selectivity ratio in data set [4] was found to be 1.16.

For `O=S(=O)(O)O.[2H]c1c([2H])c([2H])c(C([2H])([2H])C([2H])(N)C([2H])([2H])[2H])c([2H])c1[2H]` (racemic), in the data set with Mus musculus [5], the Time is on record as 120 min. Also, in data set [3], the median lethal dose (LD50) at 24 h was 149 mg/kg. Also, the selectivity ratio in data set [4] was determined as 1.2.

Regarding `O=S(=O)(O)O.[2H]C(c1ccccc1)C(C)N` (racemic), in the data set with Mus musculus [1], the Time stood at 75 min.

Turning to `CC(N)Cc1ccccc1` (racemic; 3), in the data set on Mus musculus [2], the AUC came out at 367 cm2.

Take `CC(N)Cc1ccccc1` (racemic; 2): the AUC with Mus musculus [2] is 349 cm2.

`CC(N)Cc1ccccc1` (racemic): in the data set on Mus musculus [6], the AUC stood at 350 cm2.

`O=S(=O)(O)O.[2H]C(C)(N)Cc1ccccc1` (racemic): in the data set on Mus musculus [1], the Time was 100 min.

Take `CC(N)Cc1ccccc1` (racemic; 6): in the data set with Mus musculus [2], the AUC worked out at 374 cm2.

Turning to `C[C@H](N)Cc1ccccc1.C[C@H](N)Cc1ccccc1.O=S(=O)(O)O` [DEXTROAMPHETAMINE SULFATE], in the data set on Mus musculus [7], the Time is on record as 70 min. In addition, the AUC with Mus musculus [8] turned out to be 350 cm2. In data set [3], this compound came in with an LD50 at 24 h of 123 mg/kg.

For the compound `O=S(=O)(O)O.[2H]c1c([2H])c([2H])c(C([2H])([2H])C(C)N)c([2H])c1[2H]` (racemic), the Time with Mus musculus [1] turned out to be 80 min. The compound further displayed an LD50 at 24 h in data set [3] of 140 mg/kg. Further, the selectivity ratio in data set [4] was found to be 1.13.

The values are drawn from ChEMBL document CHEMBL3244257, “Effects of deuteration on locomotor activity of amphetamine” (J Med Chem, 1978).
